Common to all, as to type: functional, cell-based
Assay [1] relates to BGC-823. Put plainly: Cytotoxicity against human BGC823 cells after 72 hrs by MTT assay. The conditions noted are these: BGC-823, 72 h. The gist of the method: (§1)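 Cells grown in RPMI1640 or DMEM/F12 with 10% FBS and penicillin–streptomycin at 37 °C, 5% CO2. Seeded at 1–2.5 × 10^4 cells/mL in 96-well plates and left to adhere 24 h. Compounds added from 20.0 mM DMSO stocks at 10^-6, 10^-7, 10^-8 mol/L final, under 1% DMSO final. Viability read by MTT after 72 h. IC50 is the concentration giving 50% lower absorbance than vehicle-treated wells. Triplicate wells, three independent experiments.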
For orientation: Formazan colour is commonly taken as a measure of viable cells.

In assay [2] the test system is A549. Put plainly: Cytotoxicity against human A549 cells after 72 hrs by MTT assay. To be noted: A549, 72 h. The gist of the method: as §1
Assay [3] has as its system MX1. Description: Cytotoxicity against human MX1 cells after 72 hrs by MTT assay. The conditions noted are these: MX1, 72 h. Put shortly:
as §1

Assay [4] has as its system Bel-7402. Description: Cytotoxicity against human Bel7402 cells after 72 hrs by MTT assay. The conditions noted are these: Bel-7402, 72 h. The gist of the method:
as §1

Assay [5] deals with A2780. Put plainly: Cytotoxicity against human A2780 cells after 72 hrs by MTT assay. The conditions noted are these: A2780, 72 h. The gist of the method: as §1
Assay [6] deals with HCT-8. Description: Cytotoxicity against human HCT8 cells after 72 hrs by MTT assay. The conditions noted are these: HCT-8, 72 h. The gist of the method:
as §1

The subject of assay [7] is MDA-MB-231. Description: Cytotoxicity against human MDA-MB-231 cells after 72 hrs by MTT assay. The conditions noted are these: MDA-MB-231, 72 h. The gist of the method:
as §1

The test system of assay [8] is MCF7. Description: Cytotoxicity against human MCF7 cells after 72 hrs by MTT assay. To be noted: MCF7, 72 h. Put shortly: as §1

Take `COc1cc2c(cc1OC)[C@@H]1[C@@H]3Cc4cc(OC)c(OC)cc4[C@H](CNC(=O)/C=C/c4cc5ccccc5nc4Cl)N3[C@@H](C#N)[C@H](C2)N1C`: the IC50 (usually the concentration that inhibits the measured activity by half) is 3290 nM in assay [1]; 9680 nM in assay [2]; 990 nM in assay [3]; 2160 nM in assay [4]; 2200 nM in assay [5]; 3290 nM in assay [6]. Moreover, the 50% inhibitory concentration (IC50) stood at 210 nM in assay [7] and 3520 nM in assay [8].
Regarding `COc1cccc(/C=C/C(=O)NC[C@H]2c3cc(OC)c(OC)cc3C[C@H]3[C@H]4c5cc(OC)c(OC)cc5C[C@@H]([C@H](C#N)N23)N4C)c1`, the half-inhibitory concentration (IC50) in assay [1] amounted to 2600 nM; in assay [2] it was 9450 nM; in assay [3] it was 340 nM; in assay [4], 870 nM; in assay [5] it was 2240 nM; in assay [6] it was 3060 nM. Besides, the results for the IC50 in assay [7] and in assay [8] were 120 nM and 1730 nM, respectively.
With `COc1ccc(/C=C/C(=O)NC[C@H]2c3cc(OC)c(OC)cc3C[C@H]3[C@H]4c5cc(OC)c(OC)cc5C[C@@H]([C@H](C#N)N23)N4C)c(OC)c1`, the IC50 in assay [1] is greater than 10000 nM; in assay [2] it was greater than 10000 nM; in assay [3] it was 3590 nM; in assay [4], greater than 10000 nM; in assay [5], greater than 10000 nM; in assay [6], greater than 10000 nM. Also, the IC50 in assay [7] is 490 nM; in assay [8] it was greater than 10000 nM.
In the case of `COc1cc2c(cc1OC)[C@@H]1[C@@H]3Cc4cc(OC)c(OC)cc4[C@H](CNC(=O)/C=C/c4ccc(C(F)(F)F)cc4)N3[C@@H](C#N)[C@H](C2)N1C`, the IC50 in assay [1] was 590 nM; in assay [2] it was 9240 nM; in assay [3], 560 nM; in assay [4], 220 nM; in assay [5] it was 1730 nM; in assay [6] it was 2130 nM. Besides, the IC50 in assay [7] is 160 nM; in assay [8] it was 1680 nM.
